Laboratory results: ChEMBL document CHEMBL4033777, “Next-Generation Hypoxic Cell Radiosensitizers: Nitroimidazole Alkylsulfonamides” (J Med Chem, 2018)
Values after ≈ are worked out from the molar mass of the structure shown.

Legend:
Mus musculus [1] = assay: Toxicity in NIH-III mouse xenografted with human HCT116 cells assessed as change in body weight with 12.5 Gy radiation at 2.20 mmol/kg, iv administered as single dose; conditions: in vivo
Mus musculus [2] = assay: Drug level in NIH-III mouse assessed as maximum achievable dose at 10 ml/kg, iv; type: ADME; conditions: in vivo
Procedure, shortened: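 Non-tumor-bearing female NIH-III mice (~20 g) received freshly prepared solutions i.v. at 10 mL/kg in 0.9% saline with 1% DMSO, or saline with 2 molar equivalents NaHCO3 for phosphate prodrugs. MAD was the maximum dose that dissolved in the injection volume.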

[3] = Cmax in tumor of NIH-III mouse xenografted with human HCT116 cells at 2.20 mmol/kg, iv administered as single dose by HPLC analysis; type: ADME, organism-based, Neoplasm; design: dose 2.2 mmol/kg, route intravenous; conditions: in vivo
Procedure, shortened: (§1)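 Female NIH-III mice bearing subcutaneous HCT116 xenografts (10^6 cells inoculated). At ca. 300 mm3 tumor size, a single i.v. dose was given at the MAD or 75% of the MTD. Vehicle was 0.9% saline with 1% DMSO, or saline with 2 molar equivalents NaHCO3 for phosphate prodrugs. Plasma and tumor were sampled at multiple times by cardiac puncture and excision, assayed by HPLC, and analysed noncompartmentally.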

[4] = Solubility of the compound in alphaMEM containing 5% FCS and 1% DMSO by HPLC analysis; type: physicochemical
Procedure, shortened: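 Saturated drug solutions were incubated at 37 °C in αMEM with 5% FCS and 1% DMSO. Dissolved drug was quantified by HPLC.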

[5] = Tmax in tumor of NIH-III mouse xenografted with human HCT116 cells at 2.20 mmol/kg, iv administered as single dose by HPLC analysis; type: ADME, organism-based, Neoplasm; conditions: 2.2 mmol/kg
Procedure, shortened: (§2)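 Female NIH-III mice bearing subcutaneous HCT116 tumors (10^6 cells; ~300 mm3) got a single i.v. dose at the MAD or 75% of the MTD. Vehicle was saline with 1% DMSO, or saline with 2 equivalents of NaHCO3 for the phosphates. Plasma and tumor were sampled at multiple times by cardiac puncture and excision, drug was measured by HPLC, and Tmax came from noncompartmental analysis.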

Plasma = assay: Cmax in plasma of NIH-III mouse xenografted with human HCT116 cells at 2.20 mmol/kg, iv administered as single dose by HPLC analysis; type: ADME, organism-based; design: dose 2.2 mmol/kg, route intravenous; conditions: in vivo
Procedure, shortened: as §1

[6] = Tmax in plasma of NIH-III mouse xenografted with human HCT116 cells at 2.20 mmol/kg, iv administered as single dose by HPLC analysis; type: ADME, organism-based; conditions: 2.2 mmol/kg
Procedure, shortened: as §2

HCT-116 [7] = assay: In vivo hypoxia radiosensitization activity in human HCT116 cells xenografted in NIH-III mouse assessed as survival ratio by measuring ratio of cell survival with 12.5 Gy radiation in absence to presence of compound at 2.20 mmol/kg, iv pretreated as single dose for 10 mins followed by irradiation measured after 18 hrs by excision assay; type: functional
HCT-116 [8] = assay: (§3) Hypoxia radiosensitization activity in human HCT116 cells assessed as survival ratio by measuring ratio of cell survival with radiation in absence to presence of compound at 0.08 mM preincubated for 1 hr followed by 6 to 29 Gy irradiation measured after 10 days by methylene blue staining-based cell counting method relative to misonidazole; type: functional
HCT-116 [9] = assay: as §3, with “method” for “method relative to misonidazole”; type: functional
HCT-116 [10] = assay: Cytotoxicity against human HCT116 cells incubated for 4 hrs under aerobic condition measured after 5 days by sulforhodamine B assay; type: cell-based
Procedure, shortened: (§4)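 STR-authenticated, mycoplasma-free HCT116 cells in αMEM + 5% FCS were seeded at 700 cells/well and allowed 2 h to attach. Drug was added from DMSO stocks (<1% DMSO) in serial 3-fold dilutions for 4 h, oxic or anoxic (Pd-catalyst anaerobic chamber, medium pre-equilibrated ≥3 days). After washing, cells regrew for 5 days before SRB staining and IC50 determination.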

HCT-116 [11] = assay: Cytotoxicity against human HCT116 cells at anoxic IC50 incubated for 1 hr at 21 degC by clonogenic survival assay; conditions: hct-116, 1 h
HCT-116 [12] = assay: as §3, with “0.81” for “0.08”; type: functional
HCT-116 [13] = assay: Hypoxic cytotoxicity ratio of IC50 for human HCT116 cells under oxic condition to IC50 for human HCT116 cells under anoxic condition
Procedure, shortened: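 HCT116 cells, 700 per well and attached 2 h, got a 4 h exposure to 3-fold serial dilutions (<1% DMSO) under air or in a Pd-catalyst anaerobic chamber with pre-equilibrated medium. Cells were washed, regrown 5 days, and stained with sulforhodamine B to give IC50. HCR = oxic IC50 / anoxic IC50.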

HCT-116 [14] = assay: as §3, with “with 15 Gy” for “with”, “anoxic IC50” for “0.08 mM”, “15” for “6 to 29”, “method” for “method relative to misonidazole”; type: functional
Procedure, shortened: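 Anoxic HCT116 cells were seeded at 10^5/well and treated at the anoxic IC50 concentration for 1 h at room temperature. They were irradiated with 15 Gy (60Co, ~2 Gy/min) in a sealed steel box, then plated clonogenically. Colonies of >50 cells were counted […]. SR15 = survival with radiation / survival with drug + radiation.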

HCT-116 [15] = assay: as §3, with “as sensitizer enhancement” for “as survival”, “of radiation dose for 1%” for “of cell”, “survival” for “survival with radiation”, “at 0.81” for “at 0.08”, “by” for “by 6 to 29 Gy”; type: functional
[16] = Electrophilicity of the compound in pH 7 phosphate buffer assessed as one-electron reduction potential
Procedure, shortened: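 The one-electron reduction potential was set by pulse radiolysis equilibria at pH 7.0 (2.5 mM phosphate), established within 20 µs against benzylviologen, methylviologen or triquat. ΔE came from equilibrium constants via the Nernst equation, at three concentration ratios and 22 ± 2 °C.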

HCT-116 [17] = assay: Cytotoxicity against human HCT116 cells incubated for 4 hrs under anaerobic condition measured after 5 days by sulforhodamine B assay; type: functional, cell-based
Procedure, shortened: as §4

HCT-116 [18] = assay: as §3, with “0.81” for “0.08”, “method” for “method relative to misonidazole”; type: functional
HCT-116 [19] = assay: (§5) Hypoxia radiosensitization activity in human HCT116 cells assessed as sensitizer enhancement ratio by measuring ratio of radiation dose for 1% survival in absence to presence of compound at 0.81 mM preincubated for 1 hr followed by irradiation measured after 10 days by methylene blue staining-based cell counting method; type: functional
HCT-116 [20] = assay: as §5, with “0.68” for “0.81”, “method relative to misonidazole” for “method”; type: functional
HCT-116 [21] = assay: as §3, with “0.68” for “0.08”; type: functional
HCT-116 [22] = assay: as §3, with “0.68” for “0.08”, “method” for “method relative to misonidazole”; type: functional
HCT-116 [23] = assay: as §5, with “0.68” for “0.81”; type: functional
HCT-116 [24] = assay: as §5, with “2.32” for “0.81”; type: functional
HCT-116 [25] = assay: as §3, with “2.32” for “0.08”, “method” for “method relative to misonidazole”; type: functional
HCT-116 [26] = assay: as §3, with “2.32” for “0.08”; type: functional
HCT-116 [27] = assay: as §5, with “2.32” for “0.81”, “method relative to misonidazole” for “method”; type: functional
HCT-116 [28] = assay: Hypoxia radiosensitization activity in human HCT116 cells assessed as sensitizer enhancement ratio by measuring ratio of radiation dose for 1% survival in absence to presence of compound at 1 mM […] measured after 10 days by methylene blue staining-based cell counting method; type: functional
HCT-116 [29] = assay: as §3, with “1” for “0.08”, “method” for “method relative to misonidazole”; type: functional
HCT-116 [30] = assay: as §3, with “1” for “0.08”; type: functional
HCT-116 [31] = assay: as §5, with “1” for “0.81”, “method relative to misonidazole” for “method”; type: functional
HCT-116 [32] = assay: as §3, with “0.52” for “0.08”, “method” for “method relative to misonidazole”; type: functional
HCT-116 [33] = assay: as §3, with “0.52” for “0.08”; type: functional
HCT-116 [34] = assay: as §3, with “0.11” for “0.08”; type: functional
HCT-116 [35] = assay: as §3, with “0.11” for “0.08”, “method” for “method relative to misonidazole”; type: functional
HCT-116 [36] = assay: as §5, with “0.08” for “0.81”, “method relative to misonidazole” for “method”; type: functional
HCT-116 [37] = assay: as §5, with “0.08” for “0.81”; type: functional
HCT-116 [38] = assay: as §3, with “2.1” for “0.08”, “method” for “method relative to misonidazole”; type: functional
HCT-116 [39] = assay: as §5, with “2.1” for “0.81”, “method relative to misonidazole” for “method”; type: functional
HCT-116 [40] = assay: as §5, with “2.1” for “0.81”; type: functional

Structure (SMILES)	Drug uptake (Mus musculus [2])	Cmax [3]	solubility [4]	Tmax [5]	Cmax (Plasma)	Tmax [6]	Ratio (HCT-116 [7])	Activity (HCT-116 [11])	Ratio IC50 (HCT-116 [13])	Ratio (HCT-116 [14])	IC50 (HCT-116 [17])	other results
O=[N+]([O-])c1nccn1CS(=O)(=O)NCCOP(=O)(O)O	2.2 mmol/kg	320 µM	185 mM (≈ 61.1 mg/mL)	10 min	900 µM	10 min	10					Activity (Mus musculus [1]): Non-Toxic
COCCNS(=O)(=O)Cn1ccnc1[N+](=O)[O-]								Non-Toxic				fold change (FC) (HCT-116 [8]): 0.78; Ratio (HCT-116 [9]): 2.9; IC50 (HCT-116 [10]): 380 to 4800 µM
O=[N+]([O-])c1nccn1CCS(=O)(=O)NCCO			75.3 mM (≈ 19.9 mg/mL)					Non-Toxic	8	12	800 µM	fold change (FC) (HCT-116 [12]): 0.54; fold change (FC) (HCT-116 [15]): 0.92; Activity [16]: -391 mV; Ratio (HCT-116 [18]): 4.2; Ratio (HCT-116 [19]): 1.27; IC50 (HCT-116 [10]): 380 to 4800 µM
Cc1ncc([N+](=O)[O-])n1CCS(=O)(=O)N1CCC(N(C)C)CC1			46.5 mM (≈ 16.1 mg/mL)					Non-Toxic	2.9	12	700 µM	fold change (FC) (HCT-116 [20]): 1.15; fold change (FC) (HCT-116 [21]): 2.3; Ratio (HCT-116 [22]): 25; Ratio (HCT-116 [23]): 1.67
O=[N+]([O-])c1cncn1CS(=O)(=O)NCCO			23.7 mM (≈ 5.93 mg/mL)					Non-Toxic	4	181	2300 µM	Ratio (HCT-116 [24]): 1.81; Ratio (HCT-116 [25]): 114; fold change (FC) (HCT-116 [26]): 14.8; fold change (FC) (HCT-116 [27]): 1.28
O=C(Cn1ccnc1[N+](=O)[O-])NCCO [ETANIDAZOLE]	2.2 mmol/kg	800 µM	> 200 mM	5 min	3640 µM	5 min	8	Non-Toxic	19	7	1000 µM	Activity (Mus musculus [1]): Non-Toxic; Ratio (HCT-116 [28]): 1.339; Ratio (HCT-116 [29]): 4.6; fold change (FC) (HCT-116 [30]): 0.75; fold change (FC) (HCT-116 [31]): 0.95; Activity [16]: -388 mV
COCCNS(=O)(=O)Cn1cnc([N+](=O)[O-])c1								Non-Toxic				Ratio (HCT-116 [32]): 1.3; fold change (FC) (HCT-116 [33]): 0.44
COCCNS(=O)(=O)Cn1cncc1[N+](=O)[O-]								Non-Toxic				fold change (FC) (HCT-116 [34]): 0.44; Ratio (HCT-116 [35]): 1.9
O=[N+]([O-])c1cncn1CS(=O)(=O)NCCOP(=O)(O)O	2.2 mmol/kg	140 µM		30 min	1100 µM	10 min	13					Activity (Mus musculus [1]): Non-Toxic
O=[N+]([O-])c1nccn1CS(=O)(=O)NCCN1CCOCC1			450 mM (≈ 144 mg/mL)					Non-Toxic	50	10.5	80 µM	fold change (FC) (HCT-116 [8]): 0.51; fold change (FC) (HCT-116 [36]): 0.89; Ratio (HCT-116 [37]): 1.28; Ratio (HCT-116 [9]): 3.9; IC50 (HCT-116 [10]): 380 to 4800 µM
O=[N+]([O-])c1cncn1CS(=O)(=O)NCCN1CCOCC1								Non-Toxic	1.4	60	2100 µM	Ratio (HCT-116 [38]): 8.2; fold change (FC) (HCT-116 [39]): 1.01; Ratio (HCT-116 [40]): 1.43
O=[N+]([O-])c1nccn1CCS(=O)(=O)NCCOP(=O)(O)O	2.2 mmol/kg	390 µM		10 min	1140 µM	10 min	2.9					
Cc1ncc([N+](=O)[O-])n1CCS(=O)(=O)NCCO			> 49.3 mM					Non-Toxic	1.3	3.4	400 µM	fold change (FC) (HCT-116 [20]): 0.82; fold change (FC) (HCT-116 [21]): 0.36; Ratio (HCT-116 [22]): 1.616; Ratio (HCT-116 [23]): 1.176
